{
  "source": "paper PMC7194111",
  "about": "(Virology, 2020)",
  "key": {"Cytotoxicity measurement [1]": {"assay": "Cytotoxicity measurement", "format": "cell-based", "settings": "African green monkey, Vero cells", "procedure,_shortened": "(§1)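 Cells seeded at 6 × 10^3/well and exposed to a range of test compound concentrations (DMSO stock diluted in medium) for 48 h; controls received equal-volume DMSO. 10% CCK8 reagent added for 1 h, then absorbance read at 450 nm. CC50 taken as the concentration lowering viability by 50%.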"}, "Cytotoxicity measurement [2]": {"assay": "Cytotoxicity measurement", "format": "cell-based", "settings": "human, A549 cells", "procedure,_shortened": "as §1"}, "Cytotoxicity measurement [3]": {"assay": "Cytotoxicity measurement", "format": "cell-based", "settings": "human, Huh7 cells", "procedure,_shortened": "as §1"}, "ZIKV [4]": {"system": "ZIKV", "assay": "Anti-ZIKV assay", "format": "cell-based, Zika virus", "settings": "for EC50: Zika virus", "procedure,_shortened": "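Cells seeded at 2 × 10^5/well and pretreated 2 h with serial dilutions of test compound (DMSO stock diluted in medium). Infected with ZIKV (Asian strain KU963796) at MOI 0.1 for 2 h, then incubated to 48 hpi at 37 °C, 5% CO2 in DMEM. Cellular vRNA measured by SYBR Green qRT-PCR using the 2^-ΔΔCT method normalized to GAPDH. EC50 is the concentration reducing viral yield by 50%.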"}, "ZIKV [5]": {"system": "ZIKV", "settings": "ref Adcock et al., 2017; cited from earlier work"}, "ZIKV [6]": {"system": "ZIKV", "assay": "Plaque forming assay", "format": "cell-based, Zika virus", "procedure,_shortened": "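Supernatants from ZIKV-infected, compound-treated cultures were put on overnight Vero monolayers (2 × 10^5 cells/well) for 2 h at 37 °C. Inoculum replaced with plaque medium containing 1% methylcellulose. After 7 days, cells fixed and stained with 4% formaldehyde and 0.5% crystal violet.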"}, "ZIKV [7]": {"system": "ZIKV", "assay": "Viral protein by western blotting and immunofluorescence in Vero cells", "format": "cell-based, Zika virus", "procedure,_shortened": "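Vero cells infected with ZIKV at MOI 0.1 and treated with test compound or DMSO. At 48 hpi: fixed in 4% paraformaldehyde (15 min), permeabilized with 0.2% Triton X-100 (5 min), blocked in 5% BSA (30 min). Stained overnight at 4 °C with pan-flavivirus envelope mAb 4G2, then fluorescent secondary for 30 min at RT. Nuclei stained with DAPI; imaged by confocal microscopy.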"}, "ZIKV [8]": {"system": "ZIKV", "assay": "Time-of-addition assay", "format": "cell-based, Zika virus", "settings": "1 μM, added between -2 and 10 hpi, Vero cells, read at 48 hpi"}, "ZIKV [9]": {"system": "ZIKV", "assay": "Time-of-removal assay", "format": "cell-based, Zika virus", "procedure,_shortened": "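ZIKV-infected Vero cells received 1 μM test compound or DMSO at 6 hpi, with vRNA sampled every 3 h up to 24 hpi. Alternatively, treatment started at 24 hpi, with sampling every 6 h for a further 12 h. vRNA by SYBR Green qRT-PCR normalized to GAPDH. E and NS5 protein by western blot of cell lysates (SDS-PAGE, PVDF, overnight primary antibody at 4 °C, ECL), with GAPDH detected.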"}, "ZIKV [10]": {"system": "ZIKV", "assay": "ZIKV strand specific RNA by qRT-PCR", "format": "cell-based", "settings": "Zika virus, Vero"}, "ZIKV NS5 RdRp": {"target": "ZIKV NS5 RdRp (Zika virus, UniProt A0A024B7W1)", "sequence (A0A024B7W1 2521-3423 limits assumed)": "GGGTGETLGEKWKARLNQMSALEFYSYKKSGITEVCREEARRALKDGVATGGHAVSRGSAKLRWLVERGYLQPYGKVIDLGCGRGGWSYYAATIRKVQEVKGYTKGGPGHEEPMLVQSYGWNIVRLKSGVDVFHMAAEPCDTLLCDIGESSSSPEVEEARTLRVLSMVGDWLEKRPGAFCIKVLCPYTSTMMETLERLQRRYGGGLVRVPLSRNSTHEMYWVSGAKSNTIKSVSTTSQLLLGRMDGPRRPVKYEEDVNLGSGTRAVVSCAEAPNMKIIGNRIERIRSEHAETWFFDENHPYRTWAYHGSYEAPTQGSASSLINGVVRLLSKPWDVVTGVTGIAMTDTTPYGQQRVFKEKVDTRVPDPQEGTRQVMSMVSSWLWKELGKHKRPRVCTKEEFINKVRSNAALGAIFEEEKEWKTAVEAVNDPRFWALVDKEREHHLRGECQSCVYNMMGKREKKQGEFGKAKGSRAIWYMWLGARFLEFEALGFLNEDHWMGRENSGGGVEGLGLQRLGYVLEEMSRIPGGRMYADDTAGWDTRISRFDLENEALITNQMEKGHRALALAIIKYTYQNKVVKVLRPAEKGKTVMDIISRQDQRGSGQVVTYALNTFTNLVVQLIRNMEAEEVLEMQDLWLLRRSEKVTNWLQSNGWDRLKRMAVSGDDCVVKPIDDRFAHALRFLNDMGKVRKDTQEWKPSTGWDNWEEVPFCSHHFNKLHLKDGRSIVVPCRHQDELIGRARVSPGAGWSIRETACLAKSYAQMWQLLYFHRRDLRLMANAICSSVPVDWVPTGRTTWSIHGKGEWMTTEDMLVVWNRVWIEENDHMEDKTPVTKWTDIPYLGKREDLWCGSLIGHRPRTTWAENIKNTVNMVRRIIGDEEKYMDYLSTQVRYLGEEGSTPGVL", "assay": "In vitro RNA polymerase assay", "format": "biochemical", "settings": "recombinant ZIKV NS5, serial dilutions"}, "ZIKV [11]": {"system": "ZIKV", "assay": "Lethal ZIKV challenge in AG6 mice", "format": "in vivo", "procedure,_shortened": "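AG6 mice aged 4–5 weeks (13–15 g, n = 6/group) were infected with 3.3 × 10^6 PFU ZIKV via footpad. Dosed intragastrically at 1, 5 or 10 mg/kg (DMSO stock in 0.5% carboxymethyl cellulose) or vehicle for 14 days. Survival and body weight tracked to 14 dpi. Retro-orbital blood at 1, 3, 7 dpi: vRNA copies by qRT-PCR against a standard curve. Brain/liver vRNA by RT-qPCR; H&E histology. One-way ANOVA with Dunnett's test.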"}, "[12]": {"settings": "1 μM added at 6 hpi, after 24 h of viral infection, western blot intensity"}},
  "note": "Like-named read-outs stand apart in the source and are kept apart here.",
  "data": [
    {"smiles": "Cc1c(-c2ccc(-c3ccccc3F)cc2)nc2ccc(F)cc2c1C(=O)O", "note": "[Brequinar, reference compound]", "values": [
      {"measurement": "CC50 at 48 h", "setting": "Cytotoxicity measurement [1]", "value": "> 50000", "unit": "nM"},
      {"measurement": "CC50 at 48 h", "setting": "Cytotoxicity measurement [2]", "value": "> 50000", "unit": "nM"},
      {"measurement": "CC50 at 48 h", "setting": "Cytotoxicity measurement [3]", "value": "> 50000", "unit": "nM"},
      {"measurement": "SI (selectivity index)", "setting": "ZIKV [4]; A549 cells", "value": ">1086"},
      {"measurement": "SI (selectivity index)", "setting": "ZIKV [4]; Huh7 cells", "value": ">8333"},
      {"measurement": "SI (selectivity index)", "setting": "ZIKV [4]; Vero cells", "value": ">2272"},
      {"measurement": "EC50", "setting": "ZIKV [4]; A549", "value": 46, "unit": "nM"},
      {"measurement": "EC50", "setting": "ZIKV [4]; Huh-7", "value": 6, "unit": "nM"},
      {"measurement": "EC50", "setting": "ZIKV [4]; Vero", "value": 22, "unit": "nM"},
      {"measurement": "EC50", "setting": "ZIKV [5]", "value": 80, "unit": "nM"}
    ]},
    {"smiles": "O[C@H]1[C@H]2c3cc4c(cc3CN3CCC(=C[C@@H]1O)[C@H]23)OCO4", "note": "[Lycorine]", "values": [
      {"measurement": "CC50 at 48 h", "setting": "Cytotoxicity measurement [1]", "value": 21000, "unit": "nM"},
      {"measurement": "CC50 at 48 h", "setting": "Cytotoxicity measurement [2]", "value": 4290, "unit": "nM"},
      {"measurement": "CC50 at 48 h", "setting": "Cytotoxicity measurement [3]", "value": 4400, "unit": "nM"},
      {"measurement": "SI (selectivity index)", "setting": "ZIKV [4]; A549 cells", "value": 19.5},
      {"measurement": "SI (selectivity index)", "setting": "ZIKV [4]; Huh7 cells", "value": 20},
      {"measurement": "SI (selectivity index)", "setting": "ZIKV [4]; Vero cells", "value": 54},
      {"measurement": "EC50", "setting": "ZIKV [4]; A549", "value": 220, "unit": "nM"},
      {"measurement": "EC50", "setting": "ZIKV [4]; Huh-7", "value": 220, "unit": "nM"},
      {"measurement": "EC50", "setting": "ZIKV [4]; Vero", "value": 390, "unit": "nM"},
      {"measurement": "Inhibition of plaque formation", "setting": "ZIKV [6]; 0.5 μM", "value": "partially"},
      {"measurement": "Inhibition of plaque formation", "setting": "ZIKV [6]; 5 μM", "value": "completely"},
      {"measurement": "ZIKV protein (western blotting)", "setting": "ZIKV [7]; 0.01 to 10 μM", "value": "dose-dependent reduction in the ZIKV protein"},
      {"measurement": "ZIKV envelope biosynthesis (immunofluorescence)", "setting": "ZIKV [7]; 48 hpi", "value": "significantly reduced"},
      {"measurement": "vRNA and viral progeny particle load, time-of-addition", "setting": "ZIKV [8]", "value": "strongest ability to decrease the vRNA and viral progeny particle load"},
      {"measurement": "vRNA synthesis", "setting": "ZIKV [9]; 1 μM added at 6 hpi, Vero cells, monitored up to 24 hpi", "value": "fully abrogated vRNA synthesis"},
      {"measurement": "NS5 protein reduction", "setting": "ZIKV [9]; [12]", "value": 89, "unit": "%"},
      {"measurement": "Virus E protein reduction", "setting": "ZIKV [9]; [12]", "value": 52, "unit": "%"},
      {"measurement": "Viral E and NS5 protein reduction", "setting": "ZIKV [9]; 1 μM added at 24 hpi", "value": "no significant difference"},
      {"measurement": "vRNA", "setting": "ZIKV [9]; 1 μM added at 24 hpi, monitored for additional 12 h", "value": "no effect on vRNA"},
      {"measurement": "inhibition at 1 µM", "setting": "ZIKV [10]; read-out: Inhibition of negative-sense vRNA synthesis", "value": "~95", "unit": "%"},
      {"measurement": "inhibition at 1 µM", "setting": "ZIKV [10]; read-out: Inhibition of positive-sense vRNA synthesis", "value": "~93", "unit": "%"},
      {"measurement": "RdRp activity", "setting": "ZIKV NS5 RdRp", "value": "directly inhibited RdRp activity in a dose-dependent manner"},
      {"measurement": "Brain histopathology (H&E)", "setting": "ZIKV [11]; 1 mg/kg", "value": "brain tissue lesions were similar to those in the ZIKV group"},
      {"measurement": "Liver histopathology (H&E)", "setting": "ZIKV [11]; 1 mg/kg", "value": "inflammatory response of the cells was obvious"},
      {"measurement": "Reduction of vRNA of brain tissue", "setting": "ZIKV [11]; 1 mg/kg", "value": "not significant difference"},
      {"measurement": "Reduction of vRNA of liver", "setting": "ZIKV [11]; 1 mg/kg", "value": "not significant difference"},
      {"measurement": "Survival rate", "setting": "ZIKV [11]; 1 mg/kg intragastric, 14 days", "value": 33, "unit": "%"},
      {"measurement": "Brain histopathology (H&E)", "setting": "ZIKV [11]; 5 mg/kg", "value": "significantly reduced the ZIKV-induced inflammatory response"},
      {"measurement": "Reduction of vRNA of brain tissue", "setting": "ZIKV [11]; 5 mg/kg", "value": "about one order of magnitude"},
      {"measurement": "Reduction of vRNA of liver", "setting": "ZIKV [11]; 5 mg/kg", "value": "about one and half order of magnitude, respectively"},
      {"measurement": "Survival rate", "setting": "ZIKV [11]; 5 mg/kg intragastric, 14 days", "value": 66, "unit": "%"},
      {"measurement": "Brain histopathology (H&E)", "setting": "ZIKV [11]; 10 mg/kg", "value": "significantly reduced the ZIKV-induced inflammatory response"},
      {"measurement": "Reduction of vRNA of brain tissue", "setting": "ZIKV [11]; 10 mg/kg", "value": "about three orders of magnitude"},
      {"measurement": "Survival (protection against ZIKV infection-induced death)", "setting": "ZIKV [11]; 10 mg/kg intragastric, 14 days, ZIKV group 100% mortality", "value": 83, "unit": "%"},
      {"measurement": "Liver histopathology (H&E)", "setting": "ZIKV [11]; 10 mg/kg, compared to 5 mg/kg group", "value": "significantly reduced liver damage"},
      {"measurement": "vRNA levels in blood versus ZIKV group", "setting": "ZIKV [11]; 1, 3 and 7 dpi", "value": "one order of magnitude lower"},
      {"measurement": "Body weight changes", "setting": "ZIKV [11]; weight loss from 5 dpi, 0 to 14 dpi", "value": "recovered until 9 or 10 dpi"}
    ]}
  ]
}
